According to ChEMBL document CHEMBL4376807, “Hydroxamic Acid Derivatives of β-Carboline/Hydroxycinnamic Acid Hybrids Inducing Apoptosis and Autophagy through the PI3K/Akt/mTOR Pathways” (J Nat Prod, 2019):
Active and inactive are the calls of the source. No cut-off for these calls is given here.

Legend:
Bel-7402 [1] = assay: Induction of autophagy in human Bel7402 cells assessed as upregulation of LC3-2 level at 1 uM after 24 to 72 hrs by Western blot analysis; format: functional, cell-based
Summary of the method: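 Bel7402 cells (1.5 × 10^5/mL) exposed to compound at indicated doses, or vehicle, for 24 or 72 h. Lysates (0.05 mg/lane) separated on 12% SDS-PAGE, blotted to nitrocellulose, blocked in 5% milk. Probed with anti-LC3, anti-p62 and anti-beclin-1, HRP secondary, chemiluminescent detection. Levels quantified relative to β-actin; three separate assays, mean ± SD.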

Huh-7 = assay: Antiproliferative activity against human HuH7 cells after 72 hrs by MTT assay; format: functional, cell-based; details: Huh-7, 72 h
Bel-7402 [2] = assay: Effect on AKT expression in human Bel7402 cells at 1 to 2.5 uM after 24 to 72 hrs by Western blot analysis; format: ADME, cell-based; details: bel-7402, 2.5 µM
Summary of the method: (§1)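 Bel7402 cells (1.5 × 10^5/mL) exposed to compound at 1.0 and 2.5 μM for 24 or 72 h. Lysates (0.05 mg/lane) separated on 12% SDS-PAGE and blotted to nitrocellulose. Probed for total Akt, phospho-Akt (Ser473), total mTOR and phospho-mTOR, HRP secondary, chemiluminescent detection. Quantified from three separate assays, mean ± SD.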

Bel-7402 [3] = assay: Induction of apoptosis in human Bel7402 cells assessed as increase in cleaved caspase-3 level at 1 uM after 72 hrs by Western blot analysis; format: functional, cell-based
Summary of the method: (§2)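 Subconfluent Bel7402 cells (1.5 × 10^5/mL) exposed to vehicle or compound for 72 h, then lysed. Lysates (0.05 mg/lane) run on 12% SDS-PAGE, transferred to nitrocellulose, blocked in 5% nonfat milk. Probed for Bax, Bcl-2, cleaved caspase-3 and cleaved PARP, with HRP secondary and chemiluminescence. Levels normalized to β-actin; three separate assays, mean ± SD.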

Homo sapiens [4] = species on record: Homo sapiens; assay: Selectivity ratio of IC50 for HDAC1 (unknown origin) to IC50 for human HDAC6
Summary of the method: (§3)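 Recombinant human HDAC1, 3, 6 and 8 (fluorimetric kit) incubated with compound over a range of concentrations and Boc-Lys(Ac)-AMC substrate at 37 °C for 60 min. Reaction quenched with lysine developer; after 30 min, fluorescence read at ex 355/em 460 nm. Inhibition taken relative to control and IC50 fitted; ratios built from these IC50s.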

Bel-7402 [5] = assay: Induction of autophagy in human Bel7402 cells assessed as accumulation of autophagic vacuoles at 5 uM after 24 hrs by acridine orange staining based fluorescence microscopic method; format: functional, cell-based
Summary of the method: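 Bel7402 cells (10 000) cultured overnight, then exposed to compound at 1.0 or 5.0 μM, or vehicle. Stained with 1 mg/mL acridine orange for 15−20 min, then dye removed. Red versus green fluorescence viewed by fluorescence microscopy at 400×. Representative images from three independent experiments.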

HepG2 = assay: Antiproliferative activity against human HepG2 cells after 72 hrs by MTT assay; format: functional, cell-based; details: HepG2, 72 h
[6] = Inhibition of PI3K/AKT/mTOR signaling in human Bel7402 cells assessed as reduction in mTOR phosphorylation after 24 to 72 hrs by Western blot analysis; format: cell-based; summary of the method: as §1
Bel-7402 [7] = assay: Induction of apoptosis in human Bel7402 cells assessed as increase in Bax expression after 72 hrs by Western blot analysis; format: functional, cell-based; summary of the method: as §2
L02 = assay: Cytotoxicity against human LO2 cells after 72 hrs by MTT assay; format: functional, cell-based; details: L02, 72 h
Summary of the method: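 Cells grown in DMEM with 10% heat-inactivated FBS, penicillin/streptomycin, 37 °C, 5% CO2. Seeded at 10^4 cells/mL overnight, then exposed to a range of compound concentrations for 72 h; 0.1% DMSO negative control. MTT (5 mg/mL stock) added, absorbance read at 570 nm; percent inhibition from three independent experiments, mean ± SD.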

Bel-7402 [8] = assay: Induction of apoptosis in human Bel7402 cells assessed as annexin-V positive cells at 5 uM after 72 hrs by Annexin-V/PI staining based flow cytometry relative to control; format: functional
Summary of the method: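 Bel7402 cells (10 000) cultured overnight, then exposed to compound at 1.0 or 5.0 μM, or vehicle, for 72 h. Harvested, stained with annexin-V APC and 7-AAD for 15 min. Apoptotic percentage measured by flow cytometry (APC ex 633/em 660 nm; 7-AAD ex 488/em 647 nm). Three separate assays, mean ± SD.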

Bel-7402 [9] = assay: Induction of apoptosis in human Bel7402 cells assessed as decrease in Bcl-2 expression after 72 hrs by Western blot analysis; format: functional, cell-based; summary of the method: as §2
Homo sapiens [10] = species on record: Homo sapiens; assay: Selectivity ratio of IC50 for human HDAC3 to IC50 for human HDAC6; summary of the method: as §3

SMILES: COc1ccc(-c2nc(NCCCOc3ccc(/C=C/C(=O)NO)cc3OC)cc3c2[nH]c2ccccc23)cc1
- Activity (Bel-7402 [1]): Active
- IC50 (Huh-7): 1100 nM
- Activity (Bel-7402 [2]): Non-Toxic
- Activity (Bel-7402 [3]): Active
- Ratio IC50 (Homo sapiens [4]): 2
- Activity (Bel-7402 [5]): Active
- IC50 (HepG2): 1400 nM
- inhibition [6]: Dose-dependent effect
- Activity (Bel-7402 [7]): Dose-dependent effect
- IC50 (L02): > 25000 nM
- Activity (Bel-7402 [8]): 73.8%
- Activity (Bel-7402 [9]): Dose-dependent effect
- Ratio IC50 (Homo sapiens [10]): 7 to 11
